Source: ChEMBL document CHEMBL3826889, “Symmetrical bis-tertiary amines as novel CXCR4 inhibitors” (2016)

Columns and labels:
[1] = target: C-X-C chemokine receptor type 4 (Homo sapiens) (UniProt P61073); test: Displacement of biotinylated TN14003 from CXCR4 CXCL12 binding domain in human MDA-MB-231 cells preincubated for 10 mins followed by biotinylated TN14003 addition measured after 30 mins using streptavidin-conjugated rhodamine by fluorescence microscopic analysis; format: cell-based
How it was run: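 MDA-MB-231 cells, 2 × 10^4 per well, seeded 2 days prior. Compound at 1, 10, 100 or 1000 nM for 10 min at room temperature, then fixed in 4% ice-cold paraformaldehyde and rehydrated in PBS. Then 0.05 μg/mL biotinylated TN14003 for 30 min at RT, PBS washes, streptavidin-rhodamine (1:150) for 30 min at RT. Fluorescence microscopy. EC = lowest concentration giving significant fluorescence reduction vs control; semi-quantitative.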

[2] = tested on: MDA-MB-231; test: Inhibition of […]-induced invasion of human MDA-MB-231 cells at 100 nM after 22 hrs by hematoxylin/eosin-staining based matrigel assay; format: functional; conditions: MDA-MB-231, 22 h
How it was run: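 Invasion chambers with Matrigel-coated 8 μm pore support. MDA-MB-231 cells treated with compound at 100 nM before seeding in the top chamber; CXCL12α at 200 ng/mL in the bottom chamber as chemoattractant. Incubation 22 h, humidified. Non-invading cells swabbed off; invaded cells fixed in methanol and H&E-stained, then counted to give percent invasion.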

[3] = tested on: Mus musculus; test: Antiinflammatory activity against carrageenan-induced paw edema in C57BL/6J mouse assessed as inhibition of edema volume at 300 ug/kg, ip daily administered 30 mins post carrageenan-challenge measured post 2 hrs of last injection; format: functional
How it was run: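 Acute paw inflammation in female C57BL/6J mice: 50 μL λ-carrageenan (1% w/v in saline) injected s.c. into one hind paw, saline into the contralateral paw. Dosing i.p. daily from 30 min after challenge, in 10% DMSO / 90% of 45% (2-hydroxypropyl)-β-cyclodextrin in PBS; vehicle controls. Sacrifice at 74 h post-challenge, 2 h after last dose. Paw thickness by caliper; edema = injected minus contralateral. Suppression % vs vehicle group; 5 mice/group.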

Chain of C-X-C chemokine receptor type 4 (Homo sapiens) (P61073 whole entry, the tested form may be a part): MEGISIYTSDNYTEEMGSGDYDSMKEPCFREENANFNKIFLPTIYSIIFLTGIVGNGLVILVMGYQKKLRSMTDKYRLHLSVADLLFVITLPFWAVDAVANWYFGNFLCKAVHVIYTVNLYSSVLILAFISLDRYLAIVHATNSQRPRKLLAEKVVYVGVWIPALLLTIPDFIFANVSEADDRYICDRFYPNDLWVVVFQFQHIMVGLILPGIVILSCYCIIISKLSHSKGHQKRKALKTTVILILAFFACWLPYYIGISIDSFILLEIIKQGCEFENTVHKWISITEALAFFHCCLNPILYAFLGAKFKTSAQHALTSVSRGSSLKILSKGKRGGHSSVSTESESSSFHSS

EC [1] [nM] | SMILES | inhibition at 0.1 µM [2] [%] | inhibition in vivo at 0.3 mg/kg [3] [%]
100 | CN(Cc1ccc(CN(C)c2ccc(F)cc2)cc1)c1ccc(F)cc1 | 66.4 | –
> 1000 | c1cc(CN2CCOCC2)ccc1CN1CCOCC1 | – | –
10 | COc1cccc(CN(C)Cc2ccc(CN(C)Cc3cccc(OC)c3)cc2)c1 | < 50 | –
> 1000 | CN(Cc1ccc(CN(C)Cc2ccccn2)cc1)Cc1ccccn1 | – | –
> 1000 | CN(Cc1ccc(CN(C)Cc2ccccc2Cl)cc1)Cc1ccccc1Cl | – | –
1000 | CN(Cc1ccc(CN(C)c2ccccc2)cc1)c1ccccc1 | – | –
1000 | CCN(Cc1ccccc1)Cc1ccc(CN(CC)Cc2ccccc2)cc1 | – | –
> 1000 | CN(Cc1ccc(F)cc1)Cc1ccc(CN(C)Cc2ccc(F)cc2)cc1 | – | –
> 1000 | CN(Cc1ccc(CN(C)Cc2cccnc2)cc1)Cc1cccnc1 | – | –
1000 | CN(Cc1ccc(CN(C)Cc2cccc(Cl)c2)cc1)Cc1cccc(Cl)c1 | – | –
1000 | c1ccc(CN(Cc2ccc(CN(Cc3ccccc3)CC3CC3)cc2)CC2CC2)cc1 | – | –
– | N=C(N)NCCC[C@@H]1NC(=O)[C@H](Cc2ccc(O)cc2)NC(=O)[C@H]2CCCN2C(=O)[C@@H](CCCCN)NC(=O)[C@@H](CCCCN)NC(=O)[C@H](CCCNC(=N)N)NC(=O)[C@H](Cc2ccc(O)cc2)NC(=O)[C@H](NC(=O)[C@@H](Cc2ccc3ccccc3c2)NC(=O)[C@H](CCCNC(=N)N)NC(=O)[C@@H](CCCNC(=N)N)NC(=O)c2ccc(F)cc2)CSSC[C@H](C(=O)N[C@H](CCCNC(=N)N)C(N)=O)NC(=O)[C@@H](CCCNC(N)=O)NC1=O (stereo in doubt) | – | 48
1000 | c1cc(CN2CCCC2)ccc1CN1CCCC1 | – | –
1000 | c1cc(CN2CCCNCCNCCCNCC2)ccc1CN1CCCNCCNCCCNCC1 [PLERIXAFOR] | 62 | –
10 | c1cc(CN2CCCCC2)ccc1CN1CCCCC1 | < 50 | –
> 1000 | CN(Cc1ccc(CN(C)Cc2cccc(F)c2)cc1)Cc1cccc(F)c1 | – | –
> 1000 | CN(Cc1ccc(CN(C)Cc2ccccc2F)cc1)Cc1ccccc1F | – | –
> 1000 | CN(Cc1ccncc1)Cc1ccc(CN(C)Cc2ccncc2)cc1 | – | –
